Source: PubChem BioAssay
In the library only some 3.7% were active in any assay of this set; here they are far more common.
KCNK9 block – blocks the human KCNK9 two-pore domain potassium channel. Q9NPC2. 310,000 compounds, 1.2% hits. B-score at 10 µM. HEK293 KCNK9, FluxOR thallium flux fluorescence; hits give low values;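 active means ratio B-score over 3 SD below the library mean, with starting fluorescence within 5 SD of its mean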;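 further: negative B-score means less thallium flux so channel inhibition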
hERG protect – shields human hERG channel from block by proarrhythmic agents; Q12809; CHO-hERG, FluxOR thallium flux, dofetilide IC70 present; activation (rescue from dofetilide block), less the hit threshold, % at 10 µM; 310,000 compounds, 0.51% hits; AID 1511;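 active means activation above the mean of controls blocked by dofetilide plus 5 SD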;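 further: thallium influx through hERG after potassium depolarization seen as dye fluorescence rise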
Target sequence (Q12809 whole entry, looked up): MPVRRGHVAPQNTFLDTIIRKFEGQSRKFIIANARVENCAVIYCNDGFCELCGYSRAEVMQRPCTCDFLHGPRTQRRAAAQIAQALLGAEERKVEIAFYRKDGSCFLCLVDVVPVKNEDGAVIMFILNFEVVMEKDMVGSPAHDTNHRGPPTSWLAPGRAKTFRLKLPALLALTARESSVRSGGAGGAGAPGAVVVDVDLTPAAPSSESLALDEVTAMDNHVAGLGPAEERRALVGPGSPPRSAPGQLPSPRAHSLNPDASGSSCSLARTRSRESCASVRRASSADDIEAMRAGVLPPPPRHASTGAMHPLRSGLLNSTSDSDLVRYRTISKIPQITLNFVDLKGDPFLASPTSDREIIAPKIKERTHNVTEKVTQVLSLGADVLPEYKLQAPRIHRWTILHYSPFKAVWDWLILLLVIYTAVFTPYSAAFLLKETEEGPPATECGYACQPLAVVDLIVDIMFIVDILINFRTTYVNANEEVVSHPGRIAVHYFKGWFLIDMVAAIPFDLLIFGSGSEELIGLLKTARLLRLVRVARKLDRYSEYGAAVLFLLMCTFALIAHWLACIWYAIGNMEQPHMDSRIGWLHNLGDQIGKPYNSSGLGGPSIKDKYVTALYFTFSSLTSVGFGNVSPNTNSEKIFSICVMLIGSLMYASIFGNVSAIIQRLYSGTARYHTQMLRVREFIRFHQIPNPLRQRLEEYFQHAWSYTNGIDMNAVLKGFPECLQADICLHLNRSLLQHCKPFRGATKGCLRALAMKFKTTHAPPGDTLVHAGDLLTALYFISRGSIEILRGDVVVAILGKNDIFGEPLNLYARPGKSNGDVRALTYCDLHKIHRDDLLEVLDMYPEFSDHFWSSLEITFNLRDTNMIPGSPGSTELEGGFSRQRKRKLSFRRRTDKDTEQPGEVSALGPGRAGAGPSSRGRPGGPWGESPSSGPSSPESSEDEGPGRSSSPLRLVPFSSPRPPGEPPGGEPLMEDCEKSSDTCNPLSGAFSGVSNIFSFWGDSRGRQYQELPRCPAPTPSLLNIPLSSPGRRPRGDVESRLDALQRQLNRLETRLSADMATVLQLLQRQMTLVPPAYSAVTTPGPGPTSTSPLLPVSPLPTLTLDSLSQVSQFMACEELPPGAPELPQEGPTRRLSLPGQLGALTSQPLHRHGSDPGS
KCNQ1 inh – blocks the human KCNQ1 potassium channel; P51787; CHO-K1 KCNQ1, FluxOR thallium flux fluorescence; hits give high values; B-score at 10 µM; 310,000 compounds, 1.3% hits;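 active means compounds whose thallium flux B-score, printed positive for inhibition, exceeds three library SD while starting fluorescence stays within three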;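 further: channel opened by potassium depolarization with thallium stimulus after 20 min compound exposure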
Kir21 inh – Kir2.1 (mouse) channel inhibition. HEK293-Kir2.1, FluxOR thallium flux fluorescence; hits give low values. B-score at 10 µM. 310,000 compounds, 0.85% hits. P35561. AID 1672;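 active means fluorescence ratio B-score at or below minus 3 SD of library scores, with starting-brightness B-score within 2 SD, cut at about -4.2 in these data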;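 further: channel flux triggered by added potassium and thallium sulfate stimulus; B-score of peak minus minimum fluorescence over baseline after thallium stimulus; more negative B-score means stronger Kir2.1 block with less thallium influx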
KCNQ1 act – potentiators or activators of human KCNQ1 potassium channel; CHO-K1 KCNQ1, thallium flux FluxOR fluorescence; hits give high values; 310,000 compounds, 0.35% hits; B-score at 10 µM; AID 2648; P51787;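 active means fluorescence ratio B-score, a plate-corrected score, at least three library SD, with initial intensity B-score within 5 SD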
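Doses: Single concentration per compound, DMSO matched to controls | Test system: KCNQ1-transfected CHO-K1 cells | Timing: 90 min dye loading and 20 min compound exposure, both at room temperature | Measured by: Kinetic FluxOR thallium fluorescence, 10-s 1-Hz baseline, 110-s post-stimulus read | Medium: Assay buffer with matched DMSO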
KCNK3 block – human KCNK3 channel inhibition, primary screen; O14649; CHO-KCNK3 thallium flux, FluxOR fluorescence; hits give low values; B-score at 10 µM; 340,000 compounds, 0.84% hits;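 active means B-score under library mean minus 4 SD, starting fluorescence ratio at most library mean plus 5 SD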;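 further: more negative B-score means stronger inhibition of thallium flux through KCNK3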
KCNK9 block conf – human KCNK9 inhibitor confirmation; shares compounds with KCNK9 block; HEK293 KCNK9 cells, FluxOR thallium flux fluorescence; inhibition, % at 10 µM; 4,900 compounds, 43% hits;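 active means thallium signal inhibited by more than 5 SD of the compound-free buffer control wells, on both duplicate plates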;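 further: 0% = assay buffer control wells without compound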
Kir2-1 spec – selectivity of KCNK9 modulators against mouse Kir2.1; shares compounds with KCNK9 block; Kir2.1 cells, FluxOR thallium flux fluorescence; inhibition, % at 10 µM; 4,900 compounds, 4% hits;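 active means thallium signal drop more than 5 SD beyond the mean of the no-compound control wells, seen in both duplicate plates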;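 further: signal is fluorescence rise after thallium addition divided by baseline fluorescence; plate controls were assay buffer only for no effect and full block by chlorpromazine control for full effect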
KCNK9 uninduced – second counter-screen for KCNK9 modulators: effect in non-induced cells | non-induced KCNK9-HEK293, FluxOR thallium flux | inhibition, % at 10 µM | shares compounds with KCNK9 block | 4,900 compounds, 40% hits;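 active means thallium signal drop beyond 5 SD of the untreated control mean, on both duplicate plates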;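 further: plate controls were buffer only IC0 wells for no effect and SID17386958 at its maximal inhibitory level for full effect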
Numbers without * were called inactive.

How did CCOC(CCn1c(SCc2cccc([N+](=O)[O-])c2)nc2ccccc2c1=O)OCC do in these assays?
KCNK9 block: -15*; hERG protect: -6; KCNQ1 inh: inactive; Kir21 inh: 0.26; KCNQ1 act: inactive; KCNK3 block: inactive; KCNK9 block conf: 68%*; Kir2-1 spec: inactive; KCNK9 uninduced: 45%*

What do the screens show for `CC1CC(C)CN(S(=O)(=O)c2ccc(Oc3ccc([N+](=O)[O-])cc3)cc2)C1` (stereo not drawn)?
KCNK9 block: inactive; hERG protect: -9; KCNQ1 inh: inactive; Kir21 inh: -0.69; KCNQ1 act: inactive; KCNK3 block: inactive; KCNK9 block conf: inactive; Kir2-1 spec: inactive; KCNK9 uninduced: inactive

How did O=C(COC(=O)c1cc(-c2ccccc2)nc2ccccc12)Nc1ccc2c(c1)OCO2 do in these assays?
KCNK9 block: inactive; hERG protect: -6; KCNQ1 inh: inactive; Kir21 inh: 0.44; KCNQ1 act: inactive; KCNK3 block: inactive

What do the screens show for `CCOC(=O)Cc1c(C)nc2c(-c3ccc(Cl)cc3)c(C)nn2c1C`?
KCNK9 block: inactive; hERG protect: -6; KCNQ1 inh: inactive; Kir21 inh: 0.41; KCNQ1 act: inactive; KCNK3 block: inactive

What do the screens show for `CCN(CC)S(=O)(=O)c1cccc(-c2nnc(SCCOc3ccccc3C)o2)c1`?
KCNK9 block: inactive; hERG protect: -15; KCNQ1 inh: inactive; Kir21 inh: 0.69; KCNQ1 act: inactive; KCNK3 block: inactive; KCNK9 block conf: inactive; Kir2-1 spec: inactive; KCNK9 uninduced: inactive

What do the screens show for `O=C(O)Cn1nnc(-c2ccc(OCc3ccccc3Cl)cc2)n1`?
KCNK9 block: inactive; hERG protect: -3; KCNQ1 inh: inactive; Kir21 inh: 0.26; KCNQ1 act: inactive; KCNK3 block: inactive

What do the screens show for `O=c1cc(O)sc2ccccc12`?
KCNK9 block: inactive; hERG protect: -6; KCNQ1 inh: inactive; Kir21 inh: -1.2; KCNQ1 act: inactive; KCNK3 block: inactive

What do the screens show for `CCC(=O)N1CCN(c2ccccc2NC(=O)COc2cc(C)ccc2C(C)C)CC1`?
KCNK9 block: -8.2*; hERG protect: -5; KCNQ1 inh: inactive; Kir21 inh: -2.1; KCNQ1 act: inactive; KCNK3 block: inactive; KCNK9 block conf: 46%*; Kir2-1 spec: inactive; KCNK9 uninduced: 28%*

What do the screens show for `Cc1ccc(NNC(=O)C(O)(c2cccc(C(F)(F)F)c2)c2cccc(C(F)(F)F)c2)cc1`?
KCNK9 block: inactive; hERG protect: -14; KCNQ1 inh: inactive; Kir21 inh: -0.88; KCNQ1 act: inactive; KCNK3 block: inactive

How did CCOC(=O)C1CCCN(C2=NC(=O)/C(=C/c3ccc(N(C)C)cc3)S2)C1 (stereo not drawn) do in these assays?
KCNK9 block: -8.4*; hERG protect: -29; KCNQ1 inh: 8*; Kir21 inh: -5.8; KCNQ1 act: inactive; KCNK3 block: inactive; KCNK9 block conf: 56%*; Kir2-1 spec: inactive; KCNK9 uninduced: 86%*

Results for CC(=O)Nc1ccc([N+](=O)[O-])cn1 ?
KCNK9 block: -8.4*; hERG protect: -5; KCNQ1 inh: inactive; Kir21 inh: -0.24; KCNQ1 act: inactive; KCNK3 block: inactive; KCNK9 block conf: inactive; Kir2-1 spec: inactive; KCNK9 uninduced: inactive

Results for O=C(O)CN1C(=O)/C(=C\c2cn(-c3ccccc3)nc2-c2ccccc2)SC1=S ?
KCNK9 block: inactive; hERG protect: -13; KCNQ1 inh: inactive; Kir21 inh: -0.8; KCNQ1 act: inactive; KCNK3 block: inactive; KCNK9 block conf: inactive; Kir2-1 spec: inactive; KCNK9 uninduced: inactive

How did CN(C)CCCN1c2ccccc2Sc2ccccc21 do in these assays?
KCNK9 block: inactive; hERG protect: -4; KCNQ1 inh: inactive; Kir21 inh: -2.1; KCNQ1 act: inactive; KCNK3 block: inactive

Results for O=C1CN(C(=S)NC(=O)c2ccccc2[N+](=O)[O-])CCN1 ?
KCNK9 block: inactive; hERG protect: -6; KCNQ1 inh: inactive; Kir21 inh: 0; KCNQ1 act: inactive; KCNK3 block: inactive

What do the screens show for `Cc1ccccc1-c1nc2cc(NC(=O)C3CC3)ccc2o1`?
KCNK9 block: -8.7*; hERG protect: -7; KCNQ1 inh: inactive; Kir21 inh: -1.6; KCNQ1 act: inactive; KCNK3 block: inactive; KCNK9 block conf: inactive; Kir2-1 spec: inactive; KCNK9 uninduced: inactive

How did CC[C@@H]1C/C=C\Cc2ccccc2[C@H](C(=O)C[C@@H](O)CC(C)=O)OC1=O do in these assays?
KCNK3 block: inactive

Results for Cc1ccc(N(CC(=O)Nc2cc(Cl)ccc2Oc2ccccc2)S(C)(=O)=O)c(C)c1 ?
KCNK9 block: inactive; hERG protect: -8; KCNQ1 inh: inactive; Kir21 inh: 0.92; KCNQ1 act: inactive; KCNK3 block: inactive

Results for CCOc1ccc(CCNC(=O)c2ccc(CS(=O)Cc3ccc(Cl)cc3)o2)cc1 (stereo not drawn) ?
KCNK9 block: inactive; hERG protect: -9; KCNQ1 inh: inactive; Kir21 inh: 0.35; KCNQ1 act: inactive; KCNK3 block: inactive

What do the screens show for `O=C(CN(Cc1ccccc1)C(=O)c1cccc([N+](=O)[O-])c1)Nc1c(Cl)cc(Cl)cc1Cl`?
KCNK9 block: inactive; hERG protect: -7; KCNQ1 inh: inactive; Kir21 inh: -1.1; KCNQ1 act: inactive; KCNK3 block: inactive

How did O=[N+]([O-])c1ccc(CSCc2ccc([N+](=O)[O-])cc2)cc1 do in these assays?
KCNK3 block: inactive

Results for Cc1ccc(-c2cccc(C(=O)NCc3ccccc3)n2)c2ccccc12 ?
KCNK9 block: inactive; hERG protect: -13; KCNQ1 inh: inactive; Kir21 inh: 0.83; KCNQ1 act: inactive; KCNK3 block: inactive; KCNK9 block conf: inactive; Kir2-1 spec: inactive; KCNK9 uninduced: inactive

Results for COc1ccccc1OCC(O)Cn1c(=N)n(CCN2CCCCC2)c2ccccc21 (stereo not drawn) ?
KCNK9 block: inactive; hERG protect: -17; KCNQ1 inh: inactive; Kir21 inh: -0.09; KCNQ1 act: inactive; KCNK3 block: inactive

What do the screens show for `CCOc1ccc(N2C(=O)c3cccnc3C2Nc2ccc(C)c(C)c2)cc1` (stereo not drawn)?
KCNK9 block: inactive; hERG protect: -11; KCNQ1 inh: inactive; Kir21 inh: -0.02; KCNQ1 act: inactive; KCNK3 block: inactive; KCNK9 block conf: inactive; Kir2-1 spec: inactive; KCNK9 uninduced: inactive

Results for COc1cccc(OC)c1C(=O)Nc1ccc2c(c1)CCCN2S(=O)(=O)c1ccc(C)cc1 ?
KCNK9 block: inactive; hERG protect: -5; KCNQ1 inh: inactive; Kir21 inh: -0.7; KCNQ1 act: inactive; KCNK3 block: inactive
